# p97 inhibitor – inhibitors of human p97 ATPase, primary screen, biochemical; Transitional endoplasmic reticulum ATPase (Homo sapiens), P55072; recombinant p97 ATPase, Kinase-Glo ATP luminescence, 3 h; inhibition, % at 8 µM; hit rate 0.42% among 220,000; AID 1481, 2009; in the data active = inhibition above about 15%;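 note: 0% = DMSO vehicle and 100% = wells lacking enzyme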
# Target sequence (P55072 whole entry, looked up): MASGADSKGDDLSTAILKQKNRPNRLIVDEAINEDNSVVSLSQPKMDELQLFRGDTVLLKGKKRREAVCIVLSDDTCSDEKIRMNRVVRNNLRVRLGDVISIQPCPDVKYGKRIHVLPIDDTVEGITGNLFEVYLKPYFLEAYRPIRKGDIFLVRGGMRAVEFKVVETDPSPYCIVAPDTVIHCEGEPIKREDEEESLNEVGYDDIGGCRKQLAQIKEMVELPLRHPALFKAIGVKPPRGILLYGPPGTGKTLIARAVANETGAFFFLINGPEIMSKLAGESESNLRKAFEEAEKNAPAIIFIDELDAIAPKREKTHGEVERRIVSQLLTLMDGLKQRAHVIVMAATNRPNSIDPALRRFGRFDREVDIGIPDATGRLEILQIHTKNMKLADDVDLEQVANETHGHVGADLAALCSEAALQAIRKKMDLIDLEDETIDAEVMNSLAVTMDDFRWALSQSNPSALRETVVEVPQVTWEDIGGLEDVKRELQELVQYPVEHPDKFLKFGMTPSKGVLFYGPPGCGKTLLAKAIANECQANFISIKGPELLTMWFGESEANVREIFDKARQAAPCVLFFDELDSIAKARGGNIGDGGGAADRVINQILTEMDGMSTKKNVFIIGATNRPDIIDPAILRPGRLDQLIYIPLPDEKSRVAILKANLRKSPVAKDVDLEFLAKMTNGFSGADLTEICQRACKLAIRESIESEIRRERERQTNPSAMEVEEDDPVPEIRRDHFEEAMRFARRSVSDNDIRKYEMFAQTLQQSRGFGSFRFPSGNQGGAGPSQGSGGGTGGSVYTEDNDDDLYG
# TbHK1 inh – Trypanosoma brucei hexokinase 1 inhibitors, primary screen, biochemical, G6PDH-coupled NADH absorbance, MLSCN library | hexokinase 1 [Trypanosoma brucei] | recombinant TbHK1, G6PDH-coupled NADH A340 | inhibition, % at 10 µM | hit rate 0.11% among 220,000;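 active = inhibition of 50% or more in the single-dose primary screen; inactive = inhibition below 50%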
# PMI act – activators of human PMI, primary screen, biochemical, fluorescence intensity, near-Km mannose 6-phosphate; AID 1214, 2008; Mannose-6-phosphate isomerase (Homo sapiens), P34949; activation factor at 20 µM; hit rate 0.005% among 190,000; purified human PMI, coupled resazurin fluorescence, 20 min; hits give high values; 1 = vehicle control, 0 substrate-free wells;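 active = activation factor of 2 or more at 20 µM, relative to plate controls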
# PMI act hi M6P – human PMI activators, high substrate, primary screen, biochemical, fluorescence intensity, near-saturating mannose 6-phosphate; Mannose-6-phosphate isomerase (Homo sapiens), P34949; coupled PMI enzyme assay, resazurin fluorescence, 20 min; hits give high values; 1 = untreated enzyme, 0 = substrate-free blank; activation factor at 20 µM; hit rate 0.34% among 190,000;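 active = activation factor of 2 or more at 20 µM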
#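 Test system: human phosphomannose isomerase with PGI, G6PDH, diaphorase coupling enzymes / Doses: 20 µM compound, 1% DMSO / Times: enzyme reaction with compound 20 min at room temperature / Measured by: Diaphorase-driven resazurin-to-resorufin fluorescence, excitation 544, emission 590 nm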
# Redox H2O2 prof – compounds producing H2O2 with reducing agent – biochemical, NIH compound library profiling, artefact control for MLSCN library redox annotation, primary screen. activation, % at 10 µM. hit rate 0.03% among 200,000. DTT-dependent redox cycling H2O2, phenol red/HRP absorbance; 100% = 100 µM peroxide control, 0% = buffer;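 active = activation of at least 50% relative to the plate's high and low controls in the primary single-dose screen; inactive = activation below 50%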;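 note: compound incubated with DTT at 0.8 mM final as the reducing agent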
# G6PDH counter-1 – L. mesenteroides G6PDH inhibitors, counter-screen for G6PDH-coupled screening assays, biochemical, Leuconostoc mesenteroides enzyme | Purified L. mesenteroides G6PDH, diaphorase/resazurin coupled fluorescence, 45 min | AID 1020, 2008 | inhibition, % at 5 µM | hit rate 0.12% among 200,000; in the data active = inhibition above about 50%
# G6PDH counter-2 – Leuconostoc G6PDH inhibition, confirmation, counter-screen for TbHK1 inhibitor project, biochemical, DPI cherry-picked compounds, single concentration; shares compounds with TbHK1 inh; purified G6PDH, NADH absorbance, 1 h; inhibition, % at 10 µM; hit rate 7% among 210;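 active = at least 50% inhibition in the glucose-6-phosphate dehydrogenase coupled counterscreen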
# TbHK1 confirm – TbHK1 inhibitor retest, confirmation, biochemical, DPI cherry-picked primary actives | hit rate 10% among 210 | recombinant TbHK1, G6PDH-coupled NADH A340 absorbance | inhibition, % at 10 µM | shares compounds with TbHK1 inh | AID 2560, 2010;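 active = inhibition of at least 50% in both of the two screening runs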;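 note: 0% and 100% set by the maximum and minimum signal control wells on each plate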
# p97 inh conf – p97 ATPase inhibitors, retest, confirmation, biochemical; hit rate 44% among 760; inhibition, % at 8 µM; shares compounds with p97 inhibitor; recombinant p97 ATPase, Kinase-Glo ATP luminescence;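 active = percent inhibition of p97 ATPase above a set limit, the primary screen's mean plus 3 SD, cut at about 15% in these data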;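 note: 0% = DMSO wells and 100% = wells lacking p97 protein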
# * hit, by the source's call; x = no result given. In the library only some 0.91% were active in any assay of this set; here they are far more common.
SMILES,p97 inhibitor,TbHK1 inh,PMI act,PMI act hi M6P,Redox H2O2 prof,G6PDH counter-1,p97 inh conf,others
CC(C)OC(=O)c1c(N)n(CC2CCCO2)c2nc3ccccc3nc12 (stereo unspecified),26.5*,-15.4,0.8,0.8,-0.5,-20.4,0.2,
COC(=O)c1nc(-c2ccc3c(n2)C(=O)C(N)=C(OC)C3=O)c(N)c(-c2ccc(OC)c(OC)c2O)c1C,16.9*,-7.8,x,x,x,x,33.6*,
Cc1ccn2nc(S(=O)(=O)Nc3c(F)cccc3F)nc2n1,1.2,2.3,1.2,1.1,0.0,5.7,x,
CC(C)CCOC(=O)c1c(N)n(CC2CCCO2)c2nc3ccccc3nc12 (stereo unspecified),2.5,-9.4,0.8,0.9,-0.3,2.4,x,
O=c1[nH]c(=O)n(CCC2=CCCCC2)c(O)c1C=NCc1cccnc1,-6.5,56.1*,1,0.9,0.3,27.3,x,G6PDH counter-2=-8.9;TbHK1 confirm=-6.0
CN1CCN(c2cn[nH]c(=O)c2Cl)CC1,4.7,-5.1,0.8,0.8,0.2,12.1,x,
CN(C)[C@@H]1C(=O)C(C(N)=O)=C(O)[C@@]2(O)C(=O)C3=C(O)c4c(O)cccc4[C@@](C)(O)[C@H]3[C@H](O)[C@@H]12,18.6*,-1.6,0.9,0.5,2.6,40.6,39.7*,
Cc1ccc(C2N(c3ccccn3)C(=O)C3CCCN32)o1 (stereo unspecified),-2.6,9.1,1,0.9,-0.7,7.9,x,
O=P(O)(O)COc1ccccc1O,2.8,73.4*,0.9,1,0.1,5.6,x,G6PDH counter-2=-8.1;TbHK1 confirm=-0.9
COP(=O)(OC)C1(Nc2ccc(C)cc2)CCCCC1,-3.6,-4.3,1.1,1.1,-0.4,4.3,x,
NP(=O)(Oc1ccccc1Cl)Oc1ccccc1Cl,0.3,2.9,1,0.9,-2.2,-2.6,x,
COc1cc(C(c2c(C)[nH]n(-c3ccccc3)c2=O)c2c(C)[nH]n(-c3ccccc3)c2=O)cc(OC)c1OC,20.3*,-10.8,1.2,1.1,-6.7,16.9,7.3,
COc1cc(CN=C(C)c2c(O)n(C3CCCCC3)c(=O)[nH]c2=O)cc(OC)c1,4.4,-11.3,x,x,x,x,x,
OC(c1ccccc1)(c1ccc(Cl)cc1)C1CN2CCC1CC2 (stereo unspecified),16.2*,4.3,x,x,x,x,9.6,

# Source: PubChem BioAssay (several laboratories)
